# Experimental data published in ChEMBL document CHEMBL1131382, “Structure-activity relationship of new growth inhibitors of Trypanosoma cruzi” (J Med Chem, 1998).
# Tests used:
# Trypanosoma cruzi [1] = assay: Concentration required to inhibit proliferation of the epimastigote form of Trypanosoma cruzi; format: functional, organism-based
# Method in brief: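 T. cruzi epimastigotes (Y strain) at 28 °C in brain–heart infusion (37 g/L) with hemin (20 mg/L) and 10% newborn calf serum; inoculum (2–3) × 10⁶ cells/mL, 1 mL. Drugs at 1, 10, 50 and 100 μg/mL, each in quadruplicate, with a drug-free control. Growth read as absorbance at 600 nm; percent inhibition from the change in absorbance of drug-treated versus control cultures between start and end.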
# Trypanosoma cruzi [2] = assay: Growth inhibition of the intracellular Trypanosoma cruzi was measured by counting no. of parasites per 100 myoblasts (T. cruzi ) after 48 hr (absence of compound); format: functional
# Trypanosoma cruzi [3] = assay: Growth inhibition of the intracellular Trypanosoma cruzi was measured by counting percentage of myoblasts with Trypanosoma cruzi parasite after time gap of 48 hr at the concentration of 1.0 ug/mL; format: functional
# Trypanosoma cruzi [4] = assay: Growth inhibition of the intracellular Trypanosoma cruzi was measured by counting percentage of myoblasts with Trypanosoma cruzi parasite after time gap of 48 hr at the concentration of 2.5 ug/mL; format: functional
# Trypanosoma cruzi [5] = assay: Growth inhibition of the intracellular Trypanosoma cruzi was measured by counting percentage of myoblasts with Trypanosoma cruzi parasite after time gap of 48 hr at the concentration of 5.0 ug/mL; format: functional
# Trypanosoma cruzi [6] = assay: Growth inhibition of the intracellular Trypanosoma cruzi was measured by counting percentage of myoblasts with Trypanosoma cruzi parasite after time gap of 48 hr (with out compound); format: functional
# Trypanosoma cruzi [7] = assay: Growth inhibition of the intracellular Trypanosoma cruzi was measured by counting percentage of myoblasts with Trypanosoma cruzi parasite after time gap of 72 hr at the concentration of 1.0 ug/mL; format: functional
# Trypanosoma cruzi [8] = assay: Growth inhibition of the intracellular Trypanosoma cruzi was measured by counting percentage of myoblasts with Trypanosoma cruzi parasite after time gap of 72 hr at the concentration of 2.5 ug/mL; format: functional
# Trypanosoma cruzi [9] = assay: Growth inhibition of the intracellular Trypanosoma cruzi was measured by counting percentage of myoblasts with Trypanosoma cruzi parasite after time gap of 72 hr at the concentration of 5.0 ug/mL; format: functional
# Trypanosoma cruzi [10] = assay: Growth inhibition of the intracellular Trypanosoma cruzi was measured by counting percentage of myoblasts with Trypanosoma cruzi parasite after time gap of 72h( absence of compound); format: functional
# Trypanosoma cruzi [11] = assay: Growth inhibition of the intracellular Trypanosoma cruzi was measured by no. of parasites per 100 myoblasts (T. cruzi ) after 48 hr at the concentration of 0.1 (ug/mL); format: functional
# Trypanosoma cruzi [12] = assay: Growth inhibition of the intracellular Trypanosoma cruzi was measured by no. of parasites per 100 myoblasts (T. cruzi ) after 48 hr at the concentration of 0.5 (ug/mL); format: functional
# Trypanosoma cruzi [13] = assay: Growth inhibition of the intracellular Trypanosoma cruzi was measured by no. of parasites per 100 myoblasts (T. cruzi ) after 72 hr at the concentration of 0.1 (ug/mL); format: functional
# Trypanosoma cruzi [14] = assay: Growth inhibition of the intracellular Trypanosoma cruzi was measured by no. of parasites per 100 myoblasts (T. cruzi ) after 72 hr at the concentration of 0.5 (ug/mL); format: functional
# Trypanosoma cruzi [15] = assay: Growth inhibition of the intracellular Trypanosoma cruzi was measured by no. of parasites per 100 myoblasts (T. cruzi ) after 72 hr at the concentration of 1.0 (ug/mL); format: functional
# Trypanosoma cruzi [16] = assay: Growth inhibition of the intracellular Trypanosoma cruzi was measured by no. of parasites per 100 myoblasts (T. cruzi ) after 72 hr (absence of compound); format: functional
# Trypanosoma cruzi [17] = assay: Growth inhibition of the intracellular Trypanosoma cruzi was measured by no. of parasites per 100 myoblasts (T. cruzi ) after time gap of 24 hr (with out compound); format: functional
# Trypanosoma cruzi [18] = assay: Growth inhibition of the intracellular Trypanosoma cruzi was measured by no. of parasites per 100 myoblasts (T. cruzi ) after time gap of 48 hr at the concentration of 1.0 ug/mL; format: functional
# Trypanosoma cruzi [19] = assay: Growth inhibition of the intracellular Trypanosoma cruzi was measured by no. of parasites per 100 myoblasts (T. cruzi ) after time gap of 48 hr at the concentration of 2.5 ug/mL; format: functional
# Trypanosoma cruzi [20] = assay: Growth inhibition of the intracellular Trypanosoma cruzi was measured by counting no. of parasites per 100 myoblasts (T. cruzi ) after 24 h (absence of compound); format: functional
# Trypanosoma cruzi [21] = assay: Growth inhibition of the intracellular Trypanosoma cruzi was measured by counting percentage of myoblasts with Trypanosoma cruzi parasite after 48 hr at the concentration of 1.0 (ug/mL); format: functional
# Trypanosoma cruzi [22] = assay: Growth inhibition of the intracellular Trypanosoma cruzi was measured by counting percentage of myoblasts with Trypanosoma cruzi parasite after 48 hr (absence of compound); format: functional
# Trypanosoma cruzi [23] = assay: Growth inhibition of the intracellular Trypanosoma cruzi was measured by counting percentage of myoblasts with Trypanosoma cruzi parasite after 72 hr at the concentration of 0.1 (ug/mL); format: functional
# Trypanosoma cruzi [24] = assay: Growth inhibition of the intracellular Trypanosoma cruzi was measured by counting percentage of myoblasts with Trypanosoma cruzi parasite after 72 hr at the concentration of 0.5 (ug/mL); format: functional
# Trypanosoma cruzi [25] = assay: Growth inhibition of the intracellular Trypanosoma cruzi was measured by counting percentage of myoblasts with Trypanosoma cruzi parasite after 72 hr at the concentration of 1.0 (ug/mL); format: functional
# Trypanosoma cruzi [26] = assay: Growth inhibition of the intracellular Trypanosoma cruzi was measured by counting percentage of myoblasts with Trypanosoma cruzi parasite after 72 hr (absence of compound); format: functional
# Trypanosoma cruzi [27] = assay: Growth inhibition of the intracellular Trypanosoma cruzi was measured by counting percentage of myoblasts with Trypanosoma cruzi parasite after time gap of 24 hr (with out compound); format: functional
# Trypanosoma cruzi [28] = assay: Growth inhibition of the intracellular Trypanosoma cruzi was measured by no. of parasites per 100 myoblasts (T. cruzi ) after time gap of 48 hr at the concentration of 5.0 ug/mL; format: functional
# Trypanosoma cruzi [29] = assay: Growth inhibition of the intracellular Trypanosoma cruzi was measured by no. of parasites per 100 myoblasts (T. cruzi ) after time gap of 48 hr (with out compound); format: functional
# Trypanosoma cruzi [30] = assay: Growth inhibition of the intracellular Trypanosoma cruzi was measured by counting percentage of myoblasts with Trypanosoma cruzi parasite after 48 hr at the concentration of 0.1 (ug/mL); format: functional
# Trypanosoma cruzi [31] = assay: Growth inhibition of the intracellular Trypanosoma cruzi was measured by no. of parasites per 100 myoblasts (T. cruzi ) after time gap of 72 hr (absence of compound); format: functional
# Trypanosoma cruzi [32] = assay: Growth inhibition of the intracellular Trypanosoma cruzi was measured by no. of parasites per 100 myoblasts (T. cruzi ) after time gap of 72 hr at the concentration of 1.0 ug/mL; format: functional
# Trypanosoma cruzi [33] = assay: Growth inhibition of the intracellular Trypanosoma cruzi was measured by no. of parasites per 100 myoblasts (T. cruzi ) after time gap of 72 hr at the concentration of 2.5 ug/mL; format: functional
# Trypanosoma cruzi [34] = assay: Growth inhibition of the intracellular Trypanosoma cruzi was measured by no. of parasites per 100 myoblasts (T. cruzi ) after time gap of 72 hr at the concentration of 5.0 ug/mL; format: functional
# Trypanosoma cruzi [35] = assay: Growth inhibition of the intracellular Trypanosoma cruzi was measured by no. of parasites per 100 myoblasts (T. cruzi ) after 48 hr at the concentration of 1.0 (ug/mL); format: functional
# Trypanosoma cruzi [36] = assay: Growth inhibition of the intracellular Trypanosoma cruzi was measured by counting percentage of myoblasts with Trypanosoma cruzi parasite after 24 hr (absence of compound); format: functional
# Trypanosoma cruzi [37] = assay: Growth inhibition of the intracellular Trypanosoma cruzi was measured by counting percentage of myoblasts with Trypanosoma cruzi parasite after 48 hr at the concentration of 0.5 (ug/mL); format: functional
compound,measurement,setting,value
C/C=C/Oc1ccc(Oc2ccccc2)cc1,IC50,Trypanosoma cruzi [1],> 440 µM
CCOC(=S)SCCOc1ccc(Oc2ccccc2)cc1,IC50,Trypanosoma cruzi [1],41.9 µM
Brc1ccc(Oc2ccc(OCCOC3CCCCO3)cc2)cc1 (stereo not given),IC50,Trypanosoma cruzi [1],85 µM
C=CCOc1ccc(Oc2ccccc2)cc1Cl,IC50,Trypanosoma cruzi [1],> 250 µM
C=CCOc1ccc(Oc2ccccc2)cc1,IC50,Trypanosoma cruzi [1],221 µM
CC(C)COC(=O)SCCOc1ccc(Oc2ccccc2)cc1,IC50,Trypanosoma cruzi [1],19.1 µM
CCSC(=O)SCCOc1ccc(Oc2ccccc2)cc1,IC50,Trypanosoma cruzi [1],37.7 µM
N#CSCCOc1ccc(Cc2ccccc2)cc1,IC50,Trypanosoma cruzi [1],13.4 µM
C=CCOc1ccc(Oc2ccc(Br)cc2)cc1,IC50,Trypanosoma cruzi [1],> 250 µM
C=CCOc1ccc(Cl)cc1Cl,IC50,Trypanosoma cruzi [1],282 µM
c1ccc(COc2ccc(OCCOC3CCCCO3)cc2)cc1 (stereo not given),IC50,Trypanosoma cruzi [1],121 µM
Clc1cc(Oc2ccccc2)ccc1OCCOC1CCCCO1 (stereo not given),IC50,Trypanosoma cruzi [1],143 µM
C=CCOc1ccc(Oc2ccccc2)cc1I,IC50,Trypanosoma cruzi [1],91 µM
C=CCOc1ccc(Oc2ccc([N+](=O)[O-])cc2)cc1,IC50,Trypanosoma cruzi [1],230 µM
CCOC(=O)SCCOc1ccc(Oc2ccccc2)cc1,IC50,Trypanosoma cruzi [1],15.1 µM
C=CCOc1ccc(Oc2ccccc2)cc1[N+](=O)[O-],IC50,Trypanosoma cruzi [1],185 µM
Brc1cc(Oc2ccccc2)ccc1OCCOC1CCCCO1 (stereo not given),IC50,Trypanosoma cruzi [1],67 µM
C=CCSC(=S)OCCOc1ccc(Oc2ccccc2)cc1,IC50,Trypanosoma cruzi [1],96.1 µM
N#CSCCCOc1ccc(Oc2ccccc2)cc1,IC50,Trypanosoma cruzi [1],3.5 µM
c1ccc(Cc2ccc(OCCOC3CCCCO3)cc2)cc1 (stereo not given),IC50,Trypanosoma cruzi [1],282 µM
C=CCOc1ccc(Oc2ccc(Cl)cc2)cc1,IC50,Trypanosoma cruzi [1],> 250 µM
C=CCOc1ccc(Oc2ccccc2)cc1NC(C)=O,IC50,Trypanosoma cruzi [1],97 µM
c1ccc(Oc2ccc(OCC3CS3)cc2)cc1 (stereo not given),IC50,Trypanosoma cruzi [1],3.9 µM
C=CCOc1ccc(Oc2ccc(C(=O)c3ccccc3)cc2)cc1,IC50,Trypanosoma cruzi [1],> 330 µM
N#CSCCOc1ccc(Oc2ccccc2)cc1,R,Trypanosoma cruzi [2],239.5%
same,Myoblasts with parasites,Trypanosoma cruzi [3],20.5%
same,Myoblasts with parasites,Trypanosoma cruzi [4],20.3%
same,Myoblasts with parasites,Trypanosoma cruzi [5],19.8%
same,Myoblasts with parasites,Trypanosoma cruzi [6],31.5%
same,Myoblasts with parasites,Trypanosoma cruzi [7],16.3%
same,Myoblasts with parasites,Trypanosoma cruzi [8],17%
same,Myoblasts with parasites,Trypanosoma cruzi [9],8.3%
same,Myoblasts with parasites,Trypanosoma cruzi [10],24.8%
same,R,Trypanosoma cruzi [11],218%
same,R,Trypanosoma cruzi [12],98%
same,R,Trypanosoma cruzi [13],238%
same,R,Trypanosoma cruzi [14],124.5%
same,R,Trypanosoma cruzi [15],63.5%
same,R,Trypanosoma cruzi [16],578.5%
same,R,Trypanosoma cruzi [17],85%
same,R,Trypanosoma cruzi [18],59.3%
same,R,Trypanosoma cruzi [19],57%
same,R,Trypanosoma cruzi [20],91.8%
same,Myoblasts with parasites,Trypanosoma cruzi [21],19.3%
same,Myoblasts with parasites,Trypanosoma cruzi [22],21.5%
same,Myoblasts with parasites,Trypanosoma cruzi [23],15.5%
same,Myoblasts with parasites,Trypanosoma cruzi [24],12.5%
same,Myoblasts with parasites,Trypanosoma cruzi [25],15%
same,Myoblasts with parasites,Trypanosoma cruzi [26],27.5%
same,Myoblasts with parasites,Trypanosoma cruzi [27],38%
same,R,Trypanosoma cruzi [28],48%
same,R,Trypanosoma cruzi [29],270.5%
same,Myoblasts with parasites,Trypanosoma cruzi [30],22%
same,R,Trypanosoma cruzi [31],733.5%
same,R,Trypanosoma cruzi [32],85.5%
same,R,Trypanosoma cruzi [33],76.3%
same,R,Trypanosoma cruzi [34],28%
same,R,Trypanosoma cruzi [35],69.3%
same,Myoblasts with parasites,Trypanosoma cruzi [36],26%
same,IC50,Trypanosoma cruzi [1],2.2 µM
same,Myoblasts with parasites,Trypanosoma cruzi [37],18.3%
CCSC(=O)OC/C=C(\C)CCC=C(C)C,IC50,Trypanosoma cruzi [1],298 µM
Clc1ccc(OCCOC2CCCCO2)c(Cl)c1 (stereo not given),IC50,Trypanosoma cruzi [1],93 µM
C=CCOc1ccc(Oc2ccccc2)cc1Br,IC50,Trypanosoma cruzi [1],182 µM
N#CSCCOc1ccc(OCc2ccccc2)cc1,IC50,Trypanosoma cruzi [1],8.1 µM
C=CCOc1ccc(Sc2ccccc2)cc1,IC50,Trypanosoma cruzi [1],324 µM
CCSC(=O)OC/C=C(\C)CCC1OC1(C)C (stereo not given),IC50,Trypanosoma cruzi [1],> 380 µM
CCNC(=O)SCCOc1ccc(Oc2ccccc2)cc1,IC50,Trypanosoma cruzi [1],17 µM
C=CCOc1ccc(Oc2ccc(C(C)=O)cc2)cc1,IC50,Trypanosoma cruzi [1],300 µM
CC1CS(=O)(=O)CCN1/N=C/c1ccc([N+](=O)[O-])o1 (stereo not given) [NIFURTIMOX],R,Trypanosoma cruzi [2],155%
same,R,Trypanosoma cruzi [15],70.5%
same,R,Trypanosoma cruzi [16],321%
same,R,Trypanosoma cruzi [20],80.25%
same,Myoblasts with parasites,Trypanosoma cruzi [21],14%
same,Myoblasts with parasites,Trypanosoma cruzi [22],16.25%
same,Myoblasts with parasites,Trypanosoma cruzi [25],12.5%
same,Myoblasts with parasites,Trypanosoma cruzi [26],20%
same,R,Trypanosoma cruzi [35],64.5%
same,Myoblasts with parasites,Trypanosoma cruzi [36],34.5%
same,IC50,Trypanosoma cruzi [1],8.6 µM
